In brackets after ≈: the same amount, converted by molar mass.
Key:
Clostridioides difficile [1] = assay: Antimicrobial activity against Clostridium difficile ATCC 43255 by broth microdilution method; type: functional
Procedure, shortened: (§1)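 MICs determined by CLSI broth microdilution. Broth microdilution was used for every species tested, including the anaerobe C. difficile.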

[2] = Aqueous solubility of the compound at 20 mg/ml after 24 hrs RP-HPLC based shake flask method; type: physicochemical; conditions: aqueous medium
Procedure, shortened: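 Compound samples examined for dissolution. Clear solutions were reported as >starting concentration, with pH recorded. Samples with visible particles were filtered through 0.22 µ PVDF membranes, pH recorded, and dissolved drug quantified by RP-HPLC.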

Enterococcus faecalis [3] = assay: Antimicrobial activity against Enterococcus faecalis ATCC 29212 by broth microdilution method; type: functional; procedure, shortened: as §1
Enterococcus faecium = assay: Antimicrobial activity against Enterococcus faecium 7130724 by broth microdilution method; type: functional; procedure, shortened: as §1
Staphylococcus aureus [4] = assay: Antimicrobial activity against methicillin-resistant Staphylococcus aureus by broth microdilution method; type: functional
Procedure, shortened: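 Broth microdilution MIC following CLSI methods, with broth microdilution used for all species.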

Streptococcus pyogenes = assay: Antimicrobial activity against Streptococcus pyogenes ATCC BAA-595 by broth microdilution method; type: functional; procedure, shortened: as §1
Staphylococcus aureus [5] = assay: Antimicrobial activity against Staphylococcus aureus ATCC 49951 infected in CD1 mouse systemic infection model dosed intravenously 1 and 5 hrs after inoculation; type: functional; conditions: for ED50: ATCC 49951, iv
Clostridioides difficile [6] = assay: Antimicrobial activity against Clostridium difficile ATCC 43255 infected in golden Syrian hamster assessed as animal survival at 20 mg/kg, po for 5 days dosed starting 24 hrs after infection measured for 16 days; type: functional; conditions: ATCC 43255, po
Procedure, shortened: (§2)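 Hamsters given a single subcutaneous clindamycin injection (10 mg/kg) on day -1. About 24 h later they were infected by oral gavage with ~7.5 x10^6 CFU/hamster. Inoculum was prepared from overnight plates resuspended in reinforced clostridial medium + 1% oxyrase. Oral dosing once daily for up to 5 days, 8 animals per dose. Animals observed twice daily for mortality, diarrhea and morbidity. Vehicle-only control group.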

Enterococcus faecalis [7] = assay: Antimicrobial activity against Enterococcus faecalis NB04025 infected in CD1 mouse systemic infection model dosed intravenously once immediately following bacterial inoculation; type: functional; conditions: for ED50: NB04025, iv
Clostridioides difficile [8] = assay: Antimicrobial activity against Clostridium difficile ATCC 43255 infected in golden Syrian hamster assessed as animal survival at 25 mg/kg, po for 5 days dosed starting 24 hrs after infection measured for 16 days; type: functional; conditions: ATCC 43255, po; procedure, shortened: as §2
Enterococcus faecalis [9] = assay: Antimicrobial activity against Enterococcus faecalis NB04025; type: functional
Procedure, shortened: (§3)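 MIC by CLSI broth microdilution against the strains used in the mouse infection model.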

Staphylococcus aureus [10] = assay: Antimicrobial activity against Staphylococcus aureus ATCC 49951; type: functional; procedure, shortened: as §3
Clostridioides difficile [11] = assay: Antimicrobial activity against Clostridium difficile ATCC 43255 infected in golden Syrian hamster assessed as animal survival at 5 mg/kg, po for 5 days dosed starting 24 hrs after infection measured for 16 days; type: functional; conditions: ATCC 43255, po; procedure, shortened: as §2
Clostridioides difficile [12] = assay: Antimicrobial activity against Clostridium difficile ATCC 43255 infected in golden Syrian hamster assessed as animal survival at 10 mg/kg, po for 5 days dosed starting 24 hrs after infection measured for 16 days; type: functional; conditions: ATCC 43255, po; procedure, shortened: as §2
[13] = AUC in Sprague-Dawley rat at 1 mg/kg, iv by LC-MS/MS method; type: ADME, organism-based; conditions: in vivo
Procedure, shortened: (§4)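 Rats fasted overnight before dosing and for 8 hr after. Blood collected into K2-EDTA tubes and centrifuged to plasma. Plasma protein-precipitated with acetonitrile containing glyburide internal standard. Analysis by LC-MS/MS on reversed-phase C18 columns with a 5% to 95% acetonitrile gradient over ~3.5 min (0.1% formic acid in both phases).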

[14] = Clearance in Sprague-Dawley rat at 1 mg/kg, iv by LC-MS/MS method; type: ADME, organism-based; conditions: in vivo; procedure, shortened: as §4
[15] = Half life in Sprague-Dawley rat at 1 mg/kg, iv by LC-MS/MS method; type: ADME, organism-based; conditions: in vivo; procedure, shortened: as §4
[16] = Volume of distribution at steady state in Sprague-Dawley rat at 1 mg/kg, iv by LC-MS/MS method; type: ADME, organism-based; conditions: in vivo, read-out: Vdss; procedure, shortened: as §4

Row | SMILES | MIC (Clostridioides difficile [1]) [µg/mL] | solubility thermodynamic at 24 h [2] [µg/mL] | MIC (Enterococcus faecalis [3]) [µg/mL] | MIC (Enterococcus faecium) [µg/mL] | MIC (Staphylococcus aureus [4]) [µg/mL] | MIC (Streptococcus pyogenes) [µg/mL] | ED50 (Staphylococcus aureus [5]) [mg/kg] | ED50 (Enterococcus faecalis [7]) [mg/kg] | survival at 25 mg/kg (Clostridioides difficile [8]) [%] | further results
1 | Cc1sc2nc1C(=O)N[C@@H]([C@H](O)c1ccccc1)c1nc(cs1)C(=O)N[C@@H](Cc1ccc(O)cc1)C(=O)NCC(=O)N1C[C@H](O)[C@H](C)[C@H]1c1nc(cs1)-c1nc(cs1)-c1nc(-c3nc(C(=O)N(CCCCC(=O)O)[C@H]4CC[C@H](C(=O)O)CC4)cs3)ccc1-c1nc(cs1)C(=O)N[C@H]2CC(N)=O | 0.125 (≈ 0.0842 µM) | 3400 (≈ 2290 µM) | 1 (≈ 0.674 µM) | 1 (≈ 0.674 µM) | 2 (≈ 1.35 µM) | 0.5 (≈ 0.337 µM) | – | – | – | –
2 | CN[C@H](CC(C)C)C(=O)N[C@H]1C(=O)N[C@@H](CC(N)=O)C(=O)N[C@H]2C(=O)N[C@H]3C(=O)N[C@H](C(=O)N[C@H](C(=O)O)c4cc(O)cc(O)c4-c4cc3ccc4O)[C@H](O)c3ccc(c(Cl)c3)Oc3cc2cc(c3O[C@@H]2O[C@H](CO)[C@@H](O)[C@H](O)[C@H]2O[C@H]2C[C@](C)(N)[C@H](O)[C@H](C)O2)Oc2ccc(cc2Cl)[C@H]1O [VANCOMYCIN] | – | – | – | – | – | – | 1.1 | 7.74 | – | survival at 20 mg/kg (Clostridioides difficile [6]): 38%
3 | Cc1sc2nc1C(=O)N[C@@H]([C@H](O)c1ccccc1)c1nc(cs1)C(=O)N[C@@H](Cc1ccc(O)cc1)C(=O)NCC(=O)N1C[C@H](O)[C@H](C)[C@H]1c1nc(cs1)-c1nc(cs1)-c1nc(-c3nc(C(=O)O)cs3)ccc1-c1nc(cs1)C(=O)N[C@H]2CC(N)=O | 0.125 (≈ 0.0993 µM) | 1 (≈ 0.795 µM) | 0.5 (≈ 0.397 µM) | 0.5 (≈ 0.397 µM) | 2 (≈ 1.59 µM) | 0.5 (≈ 0.397 µM) | – | – | 75 | –
4 | Cc1sc2nc1C(=O)N[C@@H]([C@H](O)c1ccccc1)c1nc(cs1)C(=O)N[C@@H](Cc1ccc(O)cc1)C(=O)NCC(=O)N1C[C@H](O)[C@H](C)[C@H]1c1nc(cs1)-c1nc(cs1)-c1nc(-c3nc(C(=O)NCCCCC(=O)O)cs3)ccc1-c1nc(cs1)C(=O)N[C@H]2CC(N)=O | 0.06 (≈ 0.0442 µM) | 730 (≈ 538 µM) | 0.125 (≈ 0.0921 µM) | 0.125 (≈ 0.0921 µM) | 0.5 (≈ 0.368 µM) | 0.125 (≈ 0.0921 µM) | – | – | 13 | –
5 | Cc1sc2nc1C(=O)N[C@@H]([C@H](O)c1ccccc1)c1nc(cs1)C(=O)N[C@@H](Cc1ccc(O)cc1)C(=O)NCC(=O)N1C[C@H](O)[C@H](C)[C@H]1c1nc(cs1)-c1nc(cs1)-c1nc(-c3nc(C(N)=O)cs3)ccc1-c1nc(cs1)C(=O)N[C@H]2CC(N)=O | < 0.008 | – | 0.25 (≈ 0.199 µM) | 0.5 (≈ 0.398 µM) | 0.25 (≈ 0.199 µM) | 1 (≈ 0.795 µM) | 8 | 1.5 | 0 | MIC (Enterococcus faecalis [9]): 0.125 µg/mL (≈ 0.0994 µM); MIC (Staphylococcus aureus [10]): 1 µg/mL (≈ 0.795 µM)
6 | CCCCCCCCCC(=O)N[C@@H](Cc1c[nH]c2ccccc12)C(=O)N[C@H](CC(N)=O)C(=O)N[C@@H](CC(=O)O)C(=O)N[C@@H]1C(=O)NCC(=O)N[C@@H](CCCN)C(=O)N[C@@H](CC(=O)O)C(=O)N[C@H](C)C(=O)N[C@@H](CC(=O)O)C(=O)NCC(=O)N[C@H](CO)C(=O)N[C@@H]([C@H](C)CC(=O)O)C(=O)N[C@@H](CC(=O)c2ccccc2N)C(=O)O[C@@H]1C | – | – | – | – | – | – | 0.21 | 2.6 | – | –
7 | Cc1sc2nc1C(=O)N[C@@H]([C@H](O)c1ccccc1)c1nc(cs1)C(=O)N[C@@H](Cc1ccc(O)cc1)C(=O)NCC(=O)N1C[C@H](O)[C@H](C)[C@H]1c1nc(cs1)-c1nc(cs1)-c1nc(-c3nc(N(CCCCC(=O)O)C(=O)O[C@H]4CC[C@H](C(=O)O)CC4)cs3)ccc1-c1nc(cs1)C(=O)N[C@H]2CC(N)=O | 0.06 (≈ 0.04 µM) | 9700 (≈ 6470 µM) | 0.25 (≈ 0.167 µM) | 0.125 (≈ 0.0833 µM) | 0.25 (≈ 0.167 µM) | 0.125 (≈ 0.0833 µM) | – | – | – | survival at 5 mg/kg (Clostridioides difficile [11]): 25%; survival at 10 mg/kg (Clostridioides difficile [12]): 63%
8 | Cc1sc2nc1C(=O)N[C@@H]([C@H](O)c1ccccc1)c1nc(cs1)C(=O)N[C@@H](Cc1ccc(O)cc1)C(=O)NCC(=O)N1C[C@H](O)[C@H](C)[C@H]1c1nc(cs1)-c1nc(cs1)-c1nc(-c3nc(NC(=O)O[C@H]4CC[C@H](C(=O)O)CC4)cs3)ccc1-c1nc(cs1)C(=O)N[C@H]2CC(N)=O | 0.03 (≈ 0.0214 µM) | 6 (≈ 4.29 µM) | 0.125 (≈ 0.0893 µM) | 0.125 (≈ 0.0893 µM) | 0.25 (≈ 0.179 µM) | 0.125 (≈ 0.0893 µM) | – | – | – | –
9 | COCc1sc2nc1C(=O)NCC(=O)N[C@@H]([C@@H](O)c1ccccc1)c1nc(cs1)-c1nc(cs1)-c1nc(-c3nc(N(CCCCC(=O)O)C(=O)O[C@H]4CC[C@H](C(=O)O)CC4)cs3)ccc1-c1nc(cs1)C(=O)N[C@@H](CC(N)=O)C1=NC(C)=C(S1)C(=O)N[C@H]2C(C)C | – | – | – | – | – | – | – | – | – | survival at 5 mg/kg (Clostridioides difficile [11]): 71 to 75%
10 | Cc1sc2nc1C(=O)N[C@@H]([C@H](O)c1ccccc1)c1nc(cs1)C(=O)N[C@@H](Cc1ccc(O)cc1)C(=O)NCC(=O)N1C[C@H](O)[C@H](C)[C@H]1c1nc(cs1)-c1nc(cs1)-c1nc(-c3nc(C(=O)N[C@H]4CC[C@H](C(=O)O)CC4)cs3)ccc1-c1nc(cs1)C(=O)N[C@H]2CC(N)=O | 0.03 (≈ 0.0217 µM) | 750 (≈ 542 µM) | 0.125 (≈ 0.0903 µM) | 0.125 (≈ 0.0903 µM) | 0.25 (≈ 0.181 µM) | 0.25 (≈ 0.181 µM) | 3.42 | 0.71 | – | Activity (Staphylococcus aureus [5]): Dose-dependent effect; AUC [13]: 13.2 µM·h; clearance [14]: 0.98 mL/min/kg; Activity (Enterococcus faecalis [7]): Dose-dependent effect; half-life [15]: 1.8 h; Vd [16]: 0.032 L/kg; survival at 10 mg/kg (Clostridioides difficile [12]): 0%
